{"data": "Measurements gathered from unrelated publications", "observed": "microbial growth", "note": "Lines come from different studies, so protocols differ."}
{"Compound": "CCCCCCC/C=C/C(=O)N1C(=O)/C(=C(\\O)c2ccc(O)cc2)C(=O)C1CC(C)C (centres unmarked)", "organism": "Proteus vulgaris", "system": "ATCC33420", "MIC": "> 200 µg/mL"}
{"Compound": "CC(C)Oc1c(NC(=O)c2ccc(NC(=O)c3ccc(NC(=O)[C@H](CC(N)=O)NC(=O)c4ccc(NC(=O)c5ccc(C#N)cn5)cc4)cc3)c(OC(C)C)c2O)ccc(C(=O)O)c1O", "organism": "Proteus vulgaris", "system": "DSM2140", "MIC": "1 µg/mL"}
{"Compound": "CCCCCCC/C=C/C(=O)N1CC(=O)/C(=C(\\C)O)C1=O", "organism": "Proteus vulgaris", "system": "ATCC33420", "MIC": "> 200 µg/mL"}
{"Compound": "O=C(CCc1ccc(O)c(O)c1)NCCCCCCCC[P+](c1ccccc1)(c1ccccc1)c1ccccc1.[Br-]", "organism": "Cryptococcus neoformans", "test": "broth dilution", "system": "ATCC208821", "conditions": "24 h", "MIC": "> 32 µg/mL"}
{"Compound": "CCCCCCCCN1CCN(CC(O)(Cn2cncn2)c2ccc(F)cc2F)CC1 (centres unmarked)", "organism": "Nakaseomyces glabratus", "test": "broth dilution", "system": "ATCC2001", "conditions": "48 h", "MIC": "15.6 µg/mL"}
{"Compound": "CCCCCCC/C=C/C(=O)N1C(=O)/C(=C(/C)O)C(=O)C1CCC(=O)O (centres unmarked)", "organism": "Proteus vulgaris", "system": "ATCC33420", "MIC": "> 200 µg/mL"}
{"Compound": "CO[C@@H](C(N)=O)[C@H](NC(=O)c1ccc(NC(=O)c2ccc(C#N)cc2)cc1)C(=O)Nc1ccc(C(=O)Nc2ccc(C(=O)Nc3ccc(C(=O)O)cc3)c(O)c2OC(C)C)cc1", "organism": "Proteus vulgaris", "system": "DSM2140", "MIC": "0.125 µg/mL"}
{"Compound": "CNC(=O)c1cc(Oc2ccc(NC(=O)Nc3ccc(Cl)c(C(F)(F)F)c3)cc2)ccn1", "organism": "Listeria monocytogenes", "MIC": "3 µM"}
{"Compound": "CCCCCCC/C=C/C(=O)N1C(=O)/C(=C(\\O)c2ccc(OCOCCOC)cc2)C(=O)C1CC(C)C (centres unmarked)", "organism": "Proteus vulgaris", "system": "ATCC33420", "MIC": "> 200 µg/mL"}
{"Compound": "CC(C)Oc1c(NC(=O)c2ccc(NC(=O)[C@H](CC(N)=O)NC(=O)c3ccc(NC(=O)c4ccc(C#N)cc4)cc3)cc2)ccc(C(=O)Nc2ccc(C(=O)O)cc2)c1O", "organism": "Proteus vulgaris", "system": "DSM2140", "MIC": "0.25 µg/mL"}
{"Compound": "CCCCCCCCCCCCCCSC[C@@H]1O[C@@H](O[C@@H]2[C@@H](O)[C@H](O[C@@H]3O[C@@H](CN)[C@H](O)[C@@H](O)[C@@H]3N)[C@@H](N)C[C@H]2N)[C@@H](O)[C@H](N)[C@H]1O", "organism": "Listeria monocytogenes", "system": "ATCC19115", "MIC": "0.5 to 1 µg/mL"}
{"Compound": "CC(C)Oc1c(-n2cc(-c3ccc(NC(=O)C(CC(N)=O)NC(=O)c4ccc(NC(=O)c5ccc(C#N)cc5)cc4)cc3)nn2)ccc(C(=O)Nc2ccc(C(=O)O)cc2)c1O (centres unmarked)", "organism": "Proteus vulgaris", "system": "DSM2140", "MIC": "2 µg/mL"}
{"Compound": "OC(CN1CCOCC1)(Cn1cncn1)c1ccc(F)cc1F (centres unmarked)", "organism": "Nakaseomyces glabratus", "test": "broth dilution", "system": "ATCC2001", "conditions": "48 h", "MIC": "31.3 µg/mL"}
{"Compound": "NC[C@H]1O[C@H](O[C@H]2[C@H](O)[C@@H](O[C@H]3O[C@H](CO)[C@@H](O)[C@H](N)[C@H]3O)[C@H](N)C[C@@H]2N)[C@H](O)[C@@H](O)[C@@H]1O", "organism": "Listeria monocytogenes", "system": "ATCC19115", "MIC": "> 128 µg/mL"}
{"Compound": "CC(C)Oc1c(NC(=O)c2ccc(NC(=O)[C@H](CC(N)=O)NC(=O)c3ccc(NC(=O)c4ccc(C#N)cn4)cc3)cc2)ccc(C(=O)Nc2ccc(C(=O)O)cc2)c1O", "organism": "Proteus vulgaris", "system": "DSM2140", "MIC": "0.06 µg/mL"}
{"Compound": "CCCCC(=O)N1C(=O)/C(=C(/C)O)C(=O)C1CC(C)C (centres unmarked)", "organism": "Proteus vulgaris", "system": "ATCC33420", "MIC": "> 200 µg/mL"}
{"Compound": "O=C(Cc1ccc(O)c(O)c1)NCCCCCCCC[P+](c1ccccc1)(c1ccccc1)c1ccccc1.[Br-]", "organism": "Cryptococcus neoformans", "test": "broth dilution", "system": "ATCC208821", "conditions": "24 h", "MIC": "> 32 µg/mL"}
